The values that follow come from ChEMBL document CHEMBL5046287 (J Med Chem, 2022).

Data set [1] deals with T1, Aldehyde dehydrogenase, dimeric NADP-preferring (Homo sapiens) (UniProt P30838).
T1 sequence (whole entry): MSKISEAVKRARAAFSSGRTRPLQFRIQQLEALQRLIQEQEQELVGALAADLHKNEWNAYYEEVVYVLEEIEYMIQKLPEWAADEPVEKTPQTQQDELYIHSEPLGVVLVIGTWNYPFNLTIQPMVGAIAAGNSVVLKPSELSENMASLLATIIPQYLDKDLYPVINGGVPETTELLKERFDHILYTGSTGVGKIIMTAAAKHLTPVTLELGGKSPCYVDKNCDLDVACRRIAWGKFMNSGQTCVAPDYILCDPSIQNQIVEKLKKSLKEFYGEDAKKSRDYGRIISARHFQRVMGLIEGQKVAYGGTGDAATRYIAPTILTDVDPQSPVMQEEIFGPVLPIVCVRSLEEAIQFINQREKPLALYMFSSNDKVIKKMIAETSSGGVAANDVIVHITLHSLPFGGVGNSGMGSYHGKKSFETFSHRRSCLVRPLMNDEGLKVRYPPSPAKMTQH
Put plainly: Inhibition of N-terminal-His6 tagged recombinant human ALDH3A1 assessed as remaining enzyme activity by measuring fluorescence of NADPH using 4-NBA and NADP+ as substrate at 10 uM by fluorimetric analysis relative to control. The method in brief:
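Single-point screen at 10 μM inhibitor, 1% DMSO final. Enzyme in 50 mM Tris–HCl, 5 mM DTT, pH 8.0, with 1 mM NADP+ and 4-NBA at 31 and 250 μM. NADPH fluorescence (ex 340/em 460 nm) or absorbance at 340 nm. Enzyme kept 50–100-fold below substrate; result is % remaining activity.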

Data set [2] concerns H415. Put plainly: Cytotoxicity against human H415/15 cells assessed as reduction in cell viability incubated for 72 hrs by AlamarBlue staining based analysis. Type of data set: functional. The note with it: dose 50-200 µM. An outline of the steps:
(§1)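 Primary prostate epithelial cells (cancer from radical prostatectomy, BPH from transurethral resection) plated 5000 cells/well in SCM for 24 h at 37 °C, 5% CO2, then given inhibitor alone at 50 or 200 μM (200 mM DMSO stocks) for 72 h. Alamar Blue at 10% of volume for 1–4 h. Viability is % of DMSO control; triplicate, mean.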

For data set [3], the system named is H568. The data set is described as follows: Cytotoxicity against human H568/15 RM cells assessed as reduction in cell viability incubated for 72 hrs by AlamarBlue staining based analysis. The data set is classed as functional. The conditions noted are these: dose 50-200 µM. The method in brief:
as §1
(In general: The colour change of resazurin is a common sign of viable cells or microbes.)

Data set [4] concerns H517. Put plainly: Cytotoxicity against human H517/15 RM cells assessed as reduction in cell viability incubated for 72 hrs by AlamarBlue staining based analysis. Type of data set: functional. The conditions noted are these: dose 50-200 µM. The method in brief: as §1
In data set [5] the test system is H488. The data set is described as follows: Cytotoxicity against human H488/14 RM cells assessed as reduction in cell viability incubated for 72 hrs by AlamarBlue staining based analysis. Type of data set: functional. The note with it: dose 50-200 µM. The method in brief:
as §1

In data set [6] the test system is H431. Put plainly: Cytotoxicity against human H431/14 LM cells assessed as reduction in cell viability incubated for 72 hrs by AlamarBlue staining based analysis. The data set is classed as functional. The conditions noted are these: dose 50-200 µM. An outline of the steps:
as §1

In data set [7] the test system is PC-3. Put plainly: Antiproliferative activity against human PC-3 cells expressing ALDH1A1 and ALDH3A1 assessed as reduction in cell survival measured after 96 hrs by MTT assay. Type of data set: functional, cell-based. The note with it: PC-3, 96 h. The method in brief:
(§2)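 Adherent prostate cancer cells seeded in 96-well plates, left overnight at 37 °C, 5% CO2, 100% humidity, then exposed to compounds at 12.5–200 μM for 96 h. Read-out: MTT (0.5 mg/mL) added for 4 h at 37 °C, formazan dissolved in DMSO, absorbance at 540 nm. IC50 from five-dose screen.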
In general terms: Tetrazolium assays rely on reduction of a dye to a coloured formazan, in cell work by metabolically active cells.

Data set [8] relates to LNCaP. The data set is described as follows: Antiproliferative activity against human LNCaP cells expressing ALDH1A3 assessed as reduction in cell survival measured after 96 hrs by MTT assay. Type of data set: functional, cell-based. An outline of the steps:
as §2

The test system of data set [9] is DU-145. Put plainly: Antiproliferative activity against human DU145 cells expressing ALDH1A1 assessed as reduction in cell survival measured after 96 hrs by MTT assay. Type of data set: functional, cell-based. The conditions noted are these: DU-145, 96 h. An outline of the steps: as §2
Data set [10] deals with H431. The data set is described as follows: Cytotoxicity against human H431/14 LM cells assessed as reduction in cell viability at 50 to 200 uM incubated for 72 hrs in presence of docetaxel by AlamarBlue staining based analysis. The data set is classed as functional. The note with it: dose 50-200 µM. The method in brief: (§3)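 Primary prostate epithelial cells (radical prostatectomy cancer or transurethral resection BPH) seeded at 5000 cells/well in SCM, 24 h at 37 °C, 5% CO2. Treated with inhibitor at 50 or 200 μM plus 1 nM docetaxel (DMSO stocks 200 mM) for 72 h. Alamar Blue added at 10% volume, 1–4 h at 37 °C. Viability is % of DMSO-treated control; triplicate, mean; paired two-tailed t-test.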

For data set [11], the system named is H488. The data set is described as follows: Cytotoxicity against human H488/14 RM cells assessed as reduction in cell viability at 50 to 200 uM incubated for 72 hrs in presence of docetaxel by AlamarBlue staining based analysis. Type of data set: functional. The note with it: dose 50-200 µM. An outline of the steps:
as §3

Data set [12] deals with T2, Aldehyde dehydrogenase 1A1 (Homo sapiens, UniProt P00352).
T2 sequence (P00352 whole entry): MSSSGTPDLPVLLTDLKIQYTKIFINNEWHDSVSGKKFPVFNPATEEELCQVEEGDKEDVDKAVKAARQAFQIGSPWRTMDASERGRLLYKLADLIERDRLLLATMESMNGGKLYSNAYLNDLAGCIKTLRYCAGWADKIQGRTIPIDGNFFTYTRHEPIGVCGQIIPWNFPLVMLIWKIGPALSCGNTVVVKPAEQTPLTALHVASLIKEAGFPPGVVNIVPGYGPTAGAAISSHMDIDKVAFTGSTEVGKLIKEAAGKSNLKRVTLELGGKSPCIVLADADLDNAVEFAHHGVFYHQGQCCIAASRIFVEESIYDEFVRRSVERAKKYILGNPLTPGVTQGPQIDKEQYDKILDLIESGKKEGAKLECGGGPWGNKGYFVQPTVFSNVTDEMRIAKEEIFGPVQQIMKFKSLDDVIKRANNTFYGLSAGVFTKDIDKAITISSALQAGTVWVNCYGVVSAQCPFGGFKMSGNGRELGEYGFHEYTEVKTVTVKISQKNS
The data set is described as follows: Substrate activity at N-terminal-His6 tagged recombinant human ALDH1A1 at 10 uM […] by fluorimetric analysis relative to hexanal. Type of data set: ADME. An outline of the steps:
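Compound at 10 μM used as substrate in place of hexanal. Buffer 50 mM HEPES, 0.5 mM EDTA, 0.5 mM DTT, pH 8.0, with 500 μM NAD+. NADH fluorescence (ex 340/em 460 nm). Activity given as % of that with 10 μM hexanal; mean ± SE.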

Data set [13] concerns H517. Put plainly: Cytotoxicity against human H517/15 RM cells assessed as reduction in cell viability at 50 to 200 uM incubated for 72 hrs in presence of docetaxel by AlamarBlue staining based analysis. Type of data set: functional. The note with it: dose 50-200 µM. An outline of the steps:
as §3

In data set [14] the test system is H568. Put plainly: Cytotoxicity against human H568/15 RM cells assessed as reduction in cell viability at 50 to 200 uM incubated for 72 hrs in presence of docetaxel by AlamarBlue staining based analysis. The data set is classed as functional. The conditions noted are these: dose 50-200 µM. The method in brief: as §3
The test system of data set [15] is H415. The data set is described as follows: Cytotoxicity against human H415/15 cells assessed as reduction in cell viability at 50 to 200 uM incubated for 72 hrs in presence of docetaxel by AlamarBlue staining based analysis. The note with it: dose 50-200 µM. Type of data set: functional. An outline of the steps: as §3
Data set [16] concerns the target T3, Aldehyde dehydrogenase, dimeric NADP-preferring (Homo sapiens, UniProt P30838).
T3 sequence (P30838 whole entry): T1 sequence (whole entry)
Put plainly: Substrate activity at N-terminal-His6 tagged recombinant human ALDH3A1 at 10 uM […] by fluorimetric analysis relative to 4-NBA. The data set is classed as ADME. The method in brief:
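Compound at 10 μM used as substrate in place of 4-NBA. Buffer 50 mM Tris–HCl, 5 mM DTT, pH 8.0, with 1 mM NADP+. NADPH fluorescence (ex 340/em 460 nm). Activity given as % of that with 10 μM 4-NBA; mean ± SE.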

In data set [17] the target is T1, Aldehyde dehydrogenase, dimeric NADP-preferring (Homo sapiens). Put plainly: Inhibition of N-terminal-His6 tagged recombinant human ALDH3A1 using 4-NBA as substrate in absence of NADP+ by fluorimetric analysis. An outline of the steps: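 The standard 5-min preincubation of enzyme with inhibitor was run without NADP+, and compared with preincubation including cofactor. Fluorimetric NADPH read-out; mean ± SE.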

Calls of active or inactive are those of the source. No cut-off for these calls is given here.

`CCCN(CCC)c1ccc(C=O)cc1`: in data set [1], the Activity is below 15%.

As for `CCN(CC)c1ccc(C=O)cc1`, the Activity result in data set [2], in [3], in data set [4], in data set [5] and in [6] was “Dose-Dependent Effect” in each case.

Broadly, the IC50 is the concentration at which inhibition is half-maximal. For the compound `CCCN(CCC)c1ccc(C=O)cc1C`, the IC50 stood at 106 µM in data set [7], 61 µM in [8] and 103 µM in [9]. Besides, the Activity in data set [1] was below 15%.

Take `CCCN(CCC)c1ccc(C=O)cc1Br`: the Activity entry is “Dose-Dependent Effect” in [2]; below 15% in [1]; 3.14% in [12]; “Dose-Dependent Effect” in data set [3]; “Dose-Dependent Effect” in data set [4]; “Dose-Dependent Effect” in [5]. Moreover, the figures for the Activity entry in data set [6] and in [16] were “Dose-Dependent Effect” and below 5%, respectively. The outcome in data set [10], in [11], in data set [13], in [14] and in data set [15] was Active.

With `CCCN(CCC)c1ccc(C=O)cc1[N+](=O)[O-]`, the Activity result is “Dose-Dependent Effect” in data set [2]; below 15% in [1]; “Dose-Dependent Effect” in data set [3]; “Dose-Dependent Effect” in data set [4]; “Dose-Dependent Effect” in data set [5]; “Dose-Dependent Effect” in data set [6]. The outcome in data set [10], in data set [11], in [13], in data set [14] and in [15] was Active. For the same compound, the inhibition result in data set [17] is “Active”.

As to `CCCN(CCC)c1ccc(C=O)cc1OC`, the half-maximal inhibitory concentration (IC50) in data set [7] is 75 µM; in data set [8], 50 µM; in data set [9], 71 µM.

Take `CCCN(CCC)c1ccc(C=O)cc1Cl`: in data set [1], the Activity is below 15%.
